Assay results from ChEMBL document CHEMBL4311953, “Targeting DNA Repair in Tumor Cells via Inhibition of ERCC1-XPF” (J Med Chem, 2019).
Active and inactive are the calls of the source. The rule behind the calls is not given here.

Key:
[1] = molecular target: T1, DNA excision repair protein ERCC-1/DNA repair endonuclease XPF (Homo sapiens) (UniProt P07992+Q92889); experiment: (§1) Inhibition of ERCC1-XPF-mediated nucleotide excision repair in human HCT116 cells assessed as reduction in removal of UV-induced cyclobutane pyrimidine dimer at 2 uM incubated for 1 hr prior to compound washout followed by 8 J/m2 UV irradiation and subsequent compound addition and measured after 24 hrs by DAPI staining-based immunofluorescence assay; assay type: cell-based
Summary of the method: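 HCT-116 cells on coverslips pretreated 1 h with compound, then 8 J/m² UV-C (254 nm) and re-fed medium with compound; incubated at 37°C up to 24 h. Methanol-fixed, HCl-denatured cells stained with anti-thymine dimer antibody and fluorescent secondary, DAPI mounted. Intensity quantified from 50 random cells per treatment; Student's t-test.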

[2] = molecular target: T1, DNA excision repair protein ERCC-1/DNA repair endonuclease XPF (Homo sapiens); experiment: Binding affinity to human His6-tagged ERCC1-XPF expressed in Escherichia coli BL21 (DE3) assessed as tryptophan fluorescence quenching at 2 uM by spectrofluorimetric method relative to control
Summary of the method: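 Intrinsic tryptophan fluorescence of purified ERCC1-XPF (13–20 nM) with 2 μM ligand added from stock, protein dilution kept below 3%; excitation 295 nm, quenching read at 330 nm, room temperature.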

[3] = molecular target: T1, DNA excision repair protein ERCC-1/DNA repair endonuclease XPF (Homo sapiens); experiment: Inhibition of human His6-tagged ERCC1-XPF endonuclease activity expressed in Escherichia coli BL21 (DE3) at 8 uM using [6-FAM-5'-CAGCGCTCGG(20T)CCGAGCGCTG-3'-dabcyl] as substrate measured for 12 mins by fluorescence assay
Summary of the method: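 Real-time incision of 100 nM 6-FAM/dabcyl stem-loop substrate by 25 ng recombinant ERCC1-XPF in 50 mM Tris-Cl pH 8, 20 mM NaCl, 0.5 mM DTT, 0.75 mM MnCl₂ at 25°C; fluorescence (ex 485/em 520 nm) read for 12 min.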

[4] = Binding affinity to 6-FAM-5'-CAGCGCTCGG(20T)CCGAGCGCTG-3'-dabcyl DNA (unknown origin) by spectrofluorimetric method
Summary of the method: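 FAM/dabcyl-labelled stem-loop DNA substrate excited at 490 nm, emission at 520 nm followed as a function of ligand concentration; Kd obtained by nonlinear regression assuming unimodal binding.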

HCT-116 [5] = experiment: (§2) Potentiation of cyclophosphamide-induced cytotoxicity against human HCT116 cells assessed as reduction in colony formation at 2 uM incubated for 4 hrs prior to 300 uM cyclophosphamide addition for 24 hrs followed by compound washout and subsequent compound redosing and measured after 8 days by crystal violet staining-based assay; assay type: functional; parameters: scale not given: the % may be the effect or the level left
Summary of the method: (§3)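 HCT-116 cells plated in triplicate, attached overnight, pretreated 4 h with 1 or 2 μM compound, then cyclophosphamide (0-300 μM) added for 24 h; medium replaced with compound alone and incubated 8 more days at 37°C, 5% CO₂. Crystal violet colonies counted, surviving fraction calculated; three independent sets, Student's t-test.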

Cytochrome P450 3A4 = Cytochrome P450 3A4 (Homo sapiens, UniProt P08684); experiment: Inhibition of CYP3A4 (unknown origin) using midazolam as substrate; assay type: ADME
Cytochrome P450 3A4, sequence (P08684 whole entry): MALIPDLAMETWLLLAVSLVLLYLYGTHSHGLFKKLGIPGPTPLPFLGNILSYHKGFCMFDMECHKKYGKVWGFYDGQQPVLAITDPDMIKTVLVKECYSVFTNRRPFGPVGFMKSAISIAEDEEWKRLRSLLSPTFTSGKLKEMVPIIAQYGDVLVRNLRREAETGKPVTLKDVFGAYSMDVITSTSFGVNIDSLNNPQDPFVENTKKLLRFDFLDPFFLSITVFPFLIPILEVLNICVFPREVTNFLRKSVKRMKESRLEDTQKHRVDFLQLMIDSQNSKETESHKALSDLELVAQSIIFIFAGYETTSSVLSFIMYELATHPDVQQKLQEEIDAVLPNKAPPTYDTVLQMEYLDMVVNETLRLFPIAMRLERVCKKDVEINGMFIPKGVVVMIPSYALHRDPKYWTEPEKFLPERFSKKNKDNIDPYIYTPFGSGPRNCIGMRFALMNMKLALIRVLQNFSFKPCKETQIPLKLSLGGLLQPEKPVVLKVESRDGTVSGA

HCT-116 [6] = experiment: as §2, with “human XPF-knockout” for “human”, “50” for “300”; assay type: functional, cell-based
[7] = Protein binding in serum (unknown origin); assay type: ADME, cell-free
[8] = molecular target: T1, DNA excision repair protein ERCC-1/DNA repair endonuclease XPF (Homo sapiens); experiment: Binding affinity to human N-terminal His6-tagged RED-tris-NTA labelled ERCC1 (96 to 297 residues)-XPF (667 to 916 residues) expressed in Escherichia coli BL21 (DE3) at 10 uM measured after 20 mins by microscale thermophoresis assay
Summary of the method: (§4)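 Truncated His-tagged dERCC1 (96-297) and dXPF (667-916) from BL21(DE3), labelled with RED-tris-NTA, at 20 nM singly or as equimolar dimer in 20 mM HEPES pH 7.4, 50 mM NaCl, 1 mM DTT, 2 mM MgCl2, 5% glycerol, 0.01% CHAPS; 10 μM compound or DMSO, 20 min room temperature; MST at high power, 670 nm emission.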

HCT-116 [9] = experiment: as §2, with “50” for “300”; assay type: functional, cell-based; summary of the method: as §3
[10] = Binding affinity to RED-tris-NTA at 10 uM measured after 20 mins by microscale thermophoresis assay; summary of the method: as §4
Cytochrome P450 2C19 = Cytochrome P450 2C19 (Homo sapiens, UniProt P33261); experiment: Inhibition of CYP2C19 (unknown origin); assay type: ADME
Cytochrome P450 2C19, sequence (P33261 whole entry): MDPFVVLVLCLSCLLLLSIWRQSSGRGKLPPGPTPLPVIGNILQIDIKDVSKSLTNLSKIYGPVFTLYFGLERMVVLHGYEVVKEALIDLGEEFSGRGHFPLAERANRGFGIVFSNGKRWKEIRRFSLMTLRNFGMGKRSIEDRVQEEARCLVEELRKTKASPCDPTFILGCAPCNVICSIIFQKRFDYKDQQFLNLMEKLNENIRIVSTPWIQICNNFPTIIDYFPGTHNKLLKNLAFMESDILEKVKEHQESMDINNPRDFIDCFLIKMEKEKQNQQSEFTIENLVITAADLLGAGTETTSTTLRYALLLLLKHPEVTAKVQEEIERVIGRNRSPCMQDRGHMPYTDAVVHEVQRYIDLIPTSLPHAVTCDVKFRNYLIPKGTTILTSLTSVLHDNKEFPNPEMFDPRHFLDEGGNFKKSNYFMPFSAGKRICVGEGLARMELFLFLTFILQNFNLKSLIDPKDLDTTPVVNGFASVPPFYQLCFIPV

Cytochrome P450 2C9 = Cytochrome P450 2C9 (Homo sapiens, UniProt P11712); experiment: Inhibition of CYP2C9 (unknown origin); assay type: ADME
Cytochrome P450 2C9, sequence (P11712 whole entry): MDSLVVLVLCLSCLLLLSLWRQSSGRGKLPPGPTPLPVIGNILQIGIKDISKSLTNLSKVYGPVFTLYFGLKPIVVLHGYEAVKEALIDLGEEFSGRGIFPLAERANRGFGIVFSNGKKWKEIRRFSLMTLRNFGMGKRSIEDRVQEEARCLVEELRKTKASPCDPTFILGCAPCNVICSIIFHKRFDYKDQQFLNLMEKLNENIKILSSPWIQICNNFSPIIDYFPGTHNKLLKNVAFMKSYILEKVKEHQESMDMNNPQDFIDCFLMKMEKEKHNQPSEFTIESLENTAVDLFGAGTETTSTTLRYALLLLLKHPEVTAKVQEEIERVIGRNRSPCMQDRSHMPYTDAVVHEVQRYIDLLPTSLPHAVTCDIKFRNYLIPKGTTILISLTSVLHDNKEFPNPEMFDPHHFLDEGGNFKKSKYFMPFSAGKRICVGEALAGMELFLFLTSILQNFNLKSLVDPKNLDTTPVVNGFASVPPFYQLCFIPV

HCT-116 [11] = experiment: Phototoxicity against human HCT116 cells assessed as reduction in colony formation at 2 uM incubated for 1 hr prior to compound washout followed by 254 nm UV irradiation and subsequent compound addition measured after 10 days by crystal violet staining-based assay; assay type: functional, cell-based
Summary of the method: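 HCT-116 cells plated in triplicate (100-800 cells), attached overnight, treated 1 h with 1 or 2 μM compound, exposed to 0-10 J/m² 254 nm UV-C, then grown 10 days with inhibitor at 37°C, 5% CO₂. Crystal violet stained colonies counted; plating efficiency and surviving fraction calculated; three independent sets.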

[12] = molecular target: T1, DNA excision repair protein ERCC-1/DNA repair endonuclease XPF (Homo sapiens); experiment: Time dependent inhibition of human His6-tagged ERCC1-XPF endonuclease activity expressed in Escherichia coli BL21 (DE3) at 3 uM using [6-FAM-5'-CAGCGCTCGG(20T)CCGAGCGCTG-3'-dabcyl] as substrate in presence of 5 to 10% DMSO by fluorescence assay
Summary of the method: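 ERCC1-XPF preincubated with 3 μM compound in 10% or 5% DMSO; reactions started at T0 with substrate, or at T12 […]. Same stem-loop incision read-out (ex 485/em 520) in Tris-Cl pH 8, MnCl2 buffer at 25°C.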

Cytochrome P450 2D6 = Cytochrome P450 2D6 (Homo sapiens, UniProt P10635); experiment: Inhibition of CYP2D6 (unknown origin); assay type: ADME
Cytochrome P450 2D6, sequence (P10635 whole entry): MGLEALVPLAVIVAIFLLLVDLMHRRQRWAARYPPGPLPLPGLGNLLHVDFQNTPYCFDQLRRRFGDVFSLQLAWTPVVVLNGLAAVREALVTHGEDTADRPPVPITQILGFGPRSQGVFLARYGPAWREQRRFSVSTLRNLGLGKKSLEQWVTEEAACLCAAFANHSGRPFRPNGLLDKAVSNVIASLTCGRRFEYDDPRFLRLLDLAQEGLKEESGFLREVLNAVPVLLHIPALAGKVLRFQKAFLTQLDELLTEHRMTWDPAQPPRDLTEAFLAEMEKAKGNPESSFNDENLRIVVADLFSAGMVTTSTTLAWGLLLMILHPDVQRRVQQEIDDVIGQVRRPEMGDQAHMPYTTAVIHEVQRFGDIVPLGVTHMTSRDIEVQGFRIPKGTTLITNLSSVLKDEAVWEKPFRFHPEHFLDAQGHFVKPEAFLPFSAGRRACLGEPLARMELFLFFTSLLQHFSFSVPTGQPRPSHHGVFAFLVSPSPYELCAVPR

[13] = molecular target: T1, DNA excision repair protein ERCC-1/DNA repair endonuclease XPF (Homo sapiens); experiment: as §1, with “dimer by measuring cyclobutane pyrimidine dimer level” for “dimer”, “assay (reference value: 80%)” for “assay”; assay type: cell-based; parameters: scale not given: the % may be the effect or the level left
Summary of the method: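 HCT-116 cells on coverslips, 1 h compound pretreatment, 8 J/m² UV-C (254 nm), then fresh medium with compound at 37°C up to 24 h. Fixed, HCl-denatured, stained with anti-thymine dimer antibody plus fluorescent secondary, DAPI mount. Intensity from 50 random cells per treatment, normalized; Student's t-test.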

HCT-116 [14] = experiment: as §2, with “human XPF-knockout” for “human”; assay type: functional; parameters: scale not given: the % may be the effect or the level left
HCT-116 [15] = experiment: Cytotoxicity against human HCT116 cells assessed as reduction in colony formation at 1 to 2 uM; details: hct-116, 2 µM
[16] = Efflux ratio of permeability in human Caco2 cells; assay type: ADME, cell-based; details: Caco-2
Cytochrome P450 1A2 = molecular target: T2, Cytochrome P450 1A2 (Homo sapiens, UniProt P05177); experiment: Inhibition of CYP1A2 (unknown origin); assay type: ADME
T2 sequence (P05177 whole entry): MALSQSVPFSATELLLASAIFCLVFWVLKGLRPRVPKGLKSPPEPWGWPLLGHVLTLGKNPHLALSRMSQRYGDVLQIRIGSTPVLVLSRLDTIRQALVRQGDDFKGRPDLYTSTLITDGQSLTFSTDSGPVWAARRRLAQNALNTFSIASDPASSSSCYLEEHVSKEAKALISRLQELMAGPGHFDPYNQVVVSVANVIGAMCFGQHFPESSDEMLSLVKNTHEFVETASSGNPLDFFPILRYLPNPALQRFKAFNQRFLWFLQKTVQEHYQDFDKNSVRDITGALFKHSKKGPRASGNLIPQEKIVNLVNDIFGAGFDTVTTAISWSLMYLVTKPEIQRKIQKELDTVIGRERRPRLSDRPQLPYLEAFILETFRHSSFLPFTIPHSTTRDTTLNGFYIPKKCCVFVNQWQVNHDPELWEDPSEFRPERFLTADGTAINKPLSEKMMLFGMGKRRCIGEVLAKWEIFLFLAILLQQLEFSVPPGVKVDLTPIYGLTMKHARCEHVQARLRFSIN

[17] = molecular target: T3, DNA excision repair protein ERCC-1/DNA repair endonuclease XPF (Homo sapiens, UniProt P07992+Q92889)
T3 sequence (P07992 whole entry): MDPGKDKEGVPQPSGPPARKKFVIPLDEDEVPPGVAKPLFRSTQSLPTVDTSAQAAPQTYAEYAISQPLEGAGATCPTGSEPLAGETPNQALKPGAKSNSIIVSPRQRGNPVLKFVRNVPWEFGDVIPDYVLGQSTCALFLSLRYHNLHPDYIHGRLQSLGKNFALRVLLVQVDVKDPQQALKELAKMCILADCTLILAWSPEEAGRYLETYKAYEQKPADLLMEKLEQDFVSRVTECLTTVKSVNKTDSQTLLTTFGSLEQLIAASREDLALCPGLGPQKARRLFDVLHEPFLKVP
T3 sequence (Q92889 whole entry): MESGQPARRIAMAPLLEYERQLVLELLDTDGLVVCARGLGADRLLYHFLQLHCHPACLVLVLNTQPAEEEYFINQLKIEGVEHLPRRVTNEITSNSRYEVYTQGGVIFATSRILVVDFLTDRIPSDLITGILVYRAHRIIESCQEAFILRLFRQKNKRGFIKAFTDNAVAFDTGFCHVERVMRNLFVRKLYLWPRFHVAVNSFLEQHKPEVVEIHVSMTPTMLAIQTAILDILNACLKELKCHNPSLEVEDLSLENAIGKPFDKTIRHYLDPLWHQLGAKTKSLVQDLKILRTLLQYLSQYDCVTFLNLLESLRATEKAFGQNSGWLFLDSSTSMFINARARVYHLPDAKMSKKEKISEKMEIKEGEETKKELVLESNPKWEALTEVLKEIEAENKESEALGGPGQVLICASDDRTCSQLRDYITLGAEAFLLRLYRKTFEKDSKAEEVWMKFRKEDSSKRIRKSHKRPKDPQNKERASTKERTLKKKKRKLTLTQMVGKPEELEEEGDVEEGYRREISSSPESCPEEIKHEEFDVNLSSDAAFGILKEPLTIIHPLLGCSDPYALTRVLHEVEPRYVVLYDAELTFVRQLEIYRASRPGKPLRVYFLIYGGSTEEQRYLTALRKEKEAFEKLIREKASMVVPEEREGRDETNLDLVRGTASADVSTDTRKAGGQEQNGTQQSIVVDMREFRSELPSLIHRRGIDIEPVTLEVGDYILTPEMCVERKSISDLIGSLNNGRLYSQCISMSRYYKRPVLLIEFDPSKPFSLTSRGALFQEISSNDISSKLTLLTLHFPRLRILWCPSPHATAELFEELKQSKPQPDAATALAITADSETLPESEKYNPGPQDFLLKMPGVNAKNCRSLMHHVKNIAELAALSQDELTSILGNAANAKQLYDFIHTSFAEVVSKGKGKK

[18] = Stability of the compound in human liver microsomes; assay type: ADME, Microsome

## COc1ccc2nc3cc(Cl)ccc3c(Nc3ccc(O)c(CN4CCN(c5ccc(Cl)c(Cl)c5)CC4)c3)c2c1
[1]
  inhibition: inactive
[2]
  Activity: 3%

## COc1ccc2nc3cc(Cl)ccc3c(Nc3ccc(O)c(CN4CCN(CCN(C)C)CC4)c3)c2c1
[3]
  inhibition: Active
[4]
  Kd: 2100 nM
HCT-116 [5]
  Activity: 100%
Cytochrome P450 3A4
  IC50: > 1000 nM
HCT-116 [6]
  Activity: Active
[7]
  PB: Active
[8]
  Activity: Active
HCT-116 [9]
  Activity: Active
[2]
  Activity: 23%
[10]
  Activity: inactive
Cytochrome P450 2C19
  IC50: > 1000 nM
Cytochrome P450 2C9
  IC50: > 1000 nM
HCT-116 [11]
  Activity: Active
[12]
  TDI: Active
Cytochrome P450 2D6
  IC50: > 1000 nM
[13]
  Activity: 60%
HCT-116 [14]
  Activity: 100%
HCT-116 [15]
  Activity: Non-Toxic

## COc1ccc2nc3cc(Cl)ccc3c(Nc3ccc(O)c(CN4CCN(C5CCCCC5)CC4)c3)c2c1
[3]
  inhibition: Active

## COc1ccc2nc3cc(Cl)ccc3c(Nc3ccc(O)c(CN4CCN(C)CC4)c3)c2c1
[16]
  efflux ratio: 11.2
[3]
  inhibition: Active
Cytochrome P450 3A4
  IC50: 1000 to 10000 nM
[7]
  PB: Active
Cytochrome P450 1A2
  IC50: 10000 to 50000 nM
[17]
  IC50: 1860 nM
Cytochrome P450 2C19
  IC50: 10000 to 50000 nM
Cytochrome P450 2C9
  IC50: 10000 to 50000 nM
Cytochrome P450 2D6
  IC50: 1000 to 10000 nM
[18]
  Stability: Unstable
